Tests used:
Cavia porcellus = species: Cavia porcellus; assay: Selectivity factor between CCK-B and CCK-A receptors
[1] = biological target: T1, Cholecystokinin receptor type A (Rattus norvegicus, UniProt P30551); assay: In vitro inhibition of binding of [3H]pCCK-8 against Cholecystokinin type A receptor of rat pancreatic membranes; type: cell membranes, Membrane
T1 sequence (P30551 whole entry): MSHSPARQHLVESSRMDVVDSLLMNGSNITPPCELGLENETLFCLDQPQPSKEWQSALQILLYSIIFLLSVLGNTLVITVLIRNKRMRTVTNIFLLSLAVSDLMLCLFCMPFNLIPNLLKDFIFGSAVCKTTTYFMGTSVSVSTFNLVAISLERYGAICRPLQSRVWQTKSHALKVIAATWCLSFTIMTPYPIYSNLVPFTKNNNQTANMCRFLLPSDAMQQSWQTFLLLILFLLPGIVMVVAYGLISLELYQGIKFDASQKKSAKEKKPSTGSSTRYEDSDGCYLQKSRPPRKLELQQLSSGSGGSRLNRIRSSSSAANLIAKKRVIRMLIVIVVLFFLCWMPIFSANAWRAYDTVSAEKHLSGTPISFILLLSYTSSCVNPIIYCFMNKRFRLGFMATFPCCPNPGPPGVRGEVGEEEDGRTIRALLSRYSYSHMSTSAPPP
Procedure, shortened: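 Radioligand displacement of [3H]CCK-8S from membranes: rat pancreas for the CCK-A receptor and guinea-pig cerebral cortex for the CCK-B receptor, using slightly modified published methods. Values are means of n experiments.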

SMILES | Ratio (Cavia porcellus) | Ki [1] [nM]
O=C(Nc1ccccc1)NC1C(=O)N(CCC23C[C@H]4C[C@@H](C2)C[C@@H](C3)C4)c2ccccc2N(c2ccccc2)C1=O (mixture of isomers) | 6 | 219
O=C(Nc1cccc(C2N=NN=N2)c1)NC1C(=O)N(c2ccccc2)c2ccccc2N(C2[C@H]3C[C@@H]4C[C@@H](C[C@H]2C4)C3)C1=O (stereo partly drawn) | 47 | 97.7
CC(O)C(O)Nc1cccc(NC(=O)NC2C(=O)N(CC34C[C@H]5C[C@@H](C3)C[C@@H](C4)C5)c3ccccc3N(c3ccccc3)C2=O)c1 (mixture of isomers) [listing 1 of 2 here] | – | 631
CSc1cccc(NC(=O)NC2C(=O)N(CCC(C)(C)C)c3ccccc3N(c3ccccc3F)C2=O)c1 (racemic) | 16 | 11.7
O=C(Nc1cccc(C(=O)O)c1)NC1C(=O)N(CC23C[C@H]4C[C@@H](C2)C[C@@H](C3)C4)c2ccccc2N(c2ccccc2)C1=O (mixture of isomers) | 646 | 631
CCCCN1C(=O)C(NC(=O)Nc2ccccc2)C(=O)N(c2ccccc2)c2ccccc21 (racemic) | 89 | 550
CC(O)C(O)Nc1cccc(NC(=O)NC2C(=O)N(CC34C[C@H]5C[C@@H](C3)C[C@@H](C4)C5)c3ccccc3N(c3ccccc3)C2=O)c1 (single isomer, unassigned; (+)) [listing 1 of 2 here] | – | 7410
CSc1cccc(NC(=O)NC2C(=O)N(CCC(C)C)c3ccccc3N(c3ccccc3F)C2=O)c1 (racemic) | 110 | 36.3
CC(=O)Nc1cccc(NC(=O)NC2C(=O)N(CC34C[C@H]5C[C@@H](C3)C[C@@H](C4)C5)c3ccccc3N(c3ccccc3)C2=O)c1 (stereo partly drawn) | 591 | 1510
CC(C)Cn1nnc(-c2cccc(NC(=O)NC3C(=O)N(CCC(C)(C)C)c4ccccc4N(c4ccccc4)C3=O)c2)n1 (racemic) | 20 | 49
CC(C)(C)CCN1C(=O)C(NC(=O)Nc2cccc(C#N)c2)C(=O)N(c2ccccc2)c2ccccc21 (stereo not drawn) | 151 | 97.7
CN(C)c1cccc(NC(=O)NC2C(=O)N(c3ccccc3)c3ccccc3N(C3CC4CCC3C4)C2=O)c1 (stereo not drawn) | 40 | 44.7
CCOC(=O)CCCOc1ccc(NC(=O)NC2C(=O)N(CC34C[C@H]5C[C@@H](C3)C[C@@H](C4)C5)c3ccccc3N(c3ccccc3)C2=O)cc1 (single isomer, unassigned; (+)) | > 1900 | > 10000
CC(O)C(O)Nc1cccc(NC(=O)NC2C(=O)N(CC34C[C@H]5C[C@@H](C3)C[C@@H](C4)C5)c3ccccc3N(c3ccccc3)C2=O)c1 (single isomer, unassigned; (+)) [listing 2 of 2 here] | 11000 | –
O=C(Nc1ccccc1)NC1C(=O)N(CC23C[C@H]4C[C@@H](C2)C[C@@H](C3)C4)c2ccccc2N(c2ccccc2)C1=O (single isomer, unassigned; (-)) | – | 479
CSc1cccc(NC(=O)NC2C(=O)N(CCC(C)(C)C)c3ccccc3N(c3ccccc3)C2=O)c1 (racemic) | 15 | 7.41
CC(C)CCN1C(=O)C(NC(=O)Nc2cccc(N(C)C)c2)C(=O)N(c2ccccc2F)c2ccccc21 (racemic) [listing 1 of 2 here] | 501 | –
O=C(Nc1ccc(O)cc1)NC1C(=O)N(CC23C[C@H]4C[C@@H](C2)C[C@@H](C3)C4)c2ccccc2N(c2ccccc2)C1=O (single isomer, unassigned; (+)) | 30900 | 20400
O=C(Nc1ccccc1)NC1C(=O)N(CCc2ccccc2)c2ccccc2N(c2ccccc2)C1=O (racemic) | 32 | 269
O=C(Nc1ccccc1)NC1C(=O)N(c2ccccc2)c2ccccc2N(C2CC3CCC2C3)C1=O (racemic) | 162 | 251
O=C(Nc1ccccc1)NC1C(=O)N(CCC2CCCC2)c2ccccc2N(c2ccccc2F)C1=O (racemic) | 138 | 100
CN(C)c1cccc(NC(=O)NC2C(=O)N(CCC34C[C@H]5C[C@@H](C3)C[C@@H](C4)C5)c3ccccc3N(c3ccccc3)C2=O)c1 (stereo partly drawn) | 22 | 295
CC(C)CCN1C(=O)C(NC(=O)Nc2cccc(N(C)C)c2)C(=O)N(c2ccccc2F)c2ccccc21 (single isomer, unassigned; (+)) [listing 1 of 2 here] | – | 200
CCOC(=O)c1cccc(NC(=O)NC2C(=O)N(CC34C[C@H]5C[C@@H](C3)C[C@@H](C4)C5)c3ccccc3N(c3ccccc3)C2=O)c1 (mixture of isomers) | 275 | 813
CC(C)(C)CCN1C(=O)C(NC(=O)Nc2cccc(OC(F)(F)F)c2)C(=O)N(c2ccccc2)c2ccccc21 (racemic) | 38 | 112

SMILES | Ratio (Cavia porcellus) | Ki [1] [nM]
CN(C)c1cccc(NC(=O)NC2C(=O)N(CCC(C)(C)C)c3ccccc3N(c3ccccc3F)C2=O)c1 (racemic) | 32 | 19.5
CC(C)C(C)CN1C(=O)C(NC(=O)Nc2ccccc2)C(=O)N(c2ccccc2)c2ccccc21 (racemic) | 110 | 123
O=C(Nc1cccc(CO)c1)NC1C(=O)N(CC23C[C@H]4C[C@@H](C2)C[C@@H](C3)C4)c2ccccc2N(c2ccccc2)C1=O (single isomer, unassigned; (+)) | 12000 | 2140
O=C(Nc1cccc([N+](=O)[O-])c1)NC1C(=O)N(CC23C[C@H]4C[C@@H](C2)C[C@@H](C3)C4)c2ccccc2N(c2ccccc2)C1=O (mixture of isomers) | 158 | 302
CC(C)CCN1C(=O)C(NC(=O)Nc2cccc(N(C)C)c2)C(=O)N(c2ccccc2F)c2ccccc21 (single isomer, unassigned; (+)) [listing 2 of 2 here] | 933 | –
O=C(Nc1ccc(Br)cc1)NC1C(=O)N(CC23C[C@H]4C[C@@H](C2)C[C@@H](C3)C4)c2ccccc2N(c2ccccc2)C1=O (stereo partly drawn) | 2460 | 3470
O=C(Nc1cccc(Cl)c1)NC1C(=O)N(c2ccccc2)c2ccccc2N(C2CC3CCC2C3)C1=O (stereo not drawn) | 28 | 47.9
O=C(Nc1cccc(C(=O)OCCN2CCOCC2)c1)NC1C(=O)N(CC23C[C@H]4C[C@@H](C2)C[C@@H](C3)C4)c2ccccc2N(c2ccccc2)C1=O (single isomer, unassigned; (+)) | 603 | 339
CN(C)c1ccc(NC(=O)NC2C(=O)N(CCC3CCCC3)c3ccccc3N(c3ccccc3F)C2=O)cc1 (racemic) | 141 | 661
O=C(O)CCCOc1ccc(NC(=O)NC2C(=O)N(CC34C[C@H]5C[C@@H](C3)C[C@@H](C4)C5)c3ccccc3N(c3ccccc3)C2=O)cc1 (single isomer, unassigned; (+)) | > 2630 | > 10000
CN(C)c1cccc(NC(=O)NC2C(=O)N(c3ccccc3)c3ccccc3N(C3[C@H]4C[C@@H]5C[C@@H](C[C@H]3C5)C4)C2=O)c1 (stereo partly drawn) | 60 | 141
CC(O)C(O)Nc1cccc(NC(=O)NC2C(=O)N(CC34C[C@H]5C[C@@H](C3)C[C@@H](C4)C5)c3ccccc3N(c3ccccc3)C2=O)c1 (mixture of isomers) [listing 2 of 2 here] | 575 | –
Nc1cccc(NC(=O)NC2C(=O)N(CC34C[C@H]5C[C@@H](C3)C[C@@H](C4)C5)c3ccccc3N(c3ccccc3)C2=O)c1 (single isomer, unassigned; (+)) | 13800 | 4070
O=C(Nc1ccccc1)NC1C(=O)N(CC2[C@H]3C[C@@H]4C[C@@H](C[C@H]2C4)C3)c2ccccc2N(c2ccccc2)C1=O (mixture of isomers) | 48 | 83.2
O=Cc1cccc(NC(=O)NC2C(=O)N(CC34C[C@H]5C[C@@H](C3)C[C@@H](C4)C5)c3ccccc3N(c3ccccc3)C2=O)c1 (stereo partly drawn) | 1180 | 1120
CSc1cccc(NC(=O)NC2C(=O)N(CCC34C[C@H]5C[C@@H](C3)C[C@@H](C4)C5)c3ccccc3N(c3ccccc3)C2=O)c1 (stereo partly drawn) | 4 | 251
O=C(Nc1cccc(C2N=NN=N2)c1)NC1C(=O)N(CCC2CCCC2)c2ccccc2N(c2ccccc2F)C1=O (racemic) | 468 | 120
CC(C)(C)CCN1C(=O)C(NC(=O)Nc2ccccc2)C(=O)N(c2ccccc2)c2ccccc21 (racemic) | 166 | 112
O=C(Nc1cccc(O)c1)NC1C(=O)N(CC23C[C@H]4C[C@@H](C2)C[C@@H](C3)C4)c2ccccc2N(c2ccccc2)C1=O (single isomer, unassigned; (+)) | 550 | 1580
CN(C)c1cccc(NC(=O)NC2C(=O)N(CC34C[C@H]5C[C@@H](C3)C[C@@H](C4)C5)c3ccccc3N(c3ccccc3)C2=O)c1 (mixture of isomers) | 398 | 447
CN(C)c1cccc(NC(=O)NC2C(=O)N(CCC3CCCC3)c3ccccc3N(c3ccccc3F)C2=O)c1 (racemic) | 71 | 47.9
CC(C)CCN1C(=O)C(NC(=O)Nc2cccc(N(C)C)c2)C(=O)N(c2ccccc2F)c2ccccc21 (single isomer, unassigned; (-)) [listing 1 of 2 here] | – | 72.4
CC(C)CCN1C(=O)C(NC(=O)Nc2cccc(N(C)C)c2)C(=O)N(c2ccccc2F)c2ccccc21 (racemic) [listing 2 of 2 here] | – | 126
O=C(Nc1cccc(Br)c1)NC1C(=O)N(CC23C[C@H]4C[C@@H](C2)C[C@@H](C3)C4)c2ccccc2N(c2ccccc2)C1=O (mixture of isomers) | – | 191
CC(C)CCN1C(=O)C(NC(=O)Nc2cccc(N(C)C)c2)C(=O)N(c2ccccc2F)c2ccccc21 (single isomer, unassigned; (-)) [listing 2 of 2 here] | 39 | –
